# Screening results from PubChem BioAssay.
# This is a sample that favours compounds with a hit; in the whole collection about 11% have one here.
# Diaph inh CS – counter-screen for diaphorase-based assays: diaphorase inhibitors and chemical oxidizers | hit rate 0.69% among 190,000 | inhibition, % at 20 µM | diaphorase resazurin-to-resorufin fluorescence, NADH, 16 min; bacterial (C. kluyveri) enzyme, not human;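 active = primary screen inhibition at 20 µM above a set limit, cut at about 50% in these data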;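 note: plate controls were DMSO with full reaction for no effect and wells lacking NADH for full effect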
#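 Benchmarks: positive control wells lacking NADH, neutral wells with DMSO only. System: bacterial diaphorase enzyme (C. kluyveri). Input: 0.14 U/mL diaphorase, enzyme working solution. Detection: resorufin fluorescence, excitation 544 nm, emission 590 nm. Times: 16-min room-temperature incubation before reading.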
# G6PDH CS – counter-screen for G6PDH assay hits: L. mesenteroides G6PDH inhibition; Purified L. mesenteroides G6PDH, diaphorase/resazurin coupled fluorescence, 45 min; inhibition, % at 5 µM; hit rate 0.12% among 200,000
# Diaphorase act – counter-screen for diaphorase-based assays: diaphorase activators and chemical reducers | Diaphorase/resazurin coupled assay, resorufin fluorescence, 16 min; active compounds read high; 1 = vehicle wells, 0 = NADH-free wells | activation factor at 20 µM | hit rate 0.005% among 190,000 | AID 1229;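 active = diaphorase activity raised at least twofold by the compound at 20 µM; inactive = activation factor below 2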
#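 Material: Purified diaphorase enzyme from Clostridium kluyveri | Buffer or medium: 50 mM HEPES pH 7.4 with 4.542 mM MgCl2, 0.005% Tween 20 | Times: 16 min enzyme reaction, ambient temperature | Signal: Red resorufin fluorescence at 544/590 nm excitation/emission | Measure: Increased resorufin signal from activators or reducing compounds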
# L major viab – Leishmania major promastigote growth inhibition; Leishmania major promastigotes, resazurin fluorescence viability; inhibition, % at 10 µM; hit rate 9% among 200,000;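 note: promastigotes grown with compound for 44 hours at 28 °C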
# WT yeast gro inh – growth inhibition of WT yeast, mitochondrial fusion screen; hit rate 2.1% among 190,000; inhibition, % at 10 µM; mitochondrial fusion phenotypic screen, WT strain; AID 1362; in the data active = inhibition above about 58%; tested in S. cerevisiae
# Numbers without * were called inactive; nt = no result given. Cut-off read from the data, not from the text of the source, unless noted: active = inhibition above about 50%; inactive = the rest.
SMILES,Diaph inh CS,G6PDH CS,Diaphorase act,L major viab,WT yeast gro inh
O=C(CSc1n[nH]c(-c2ccccc2Br)n1)NCCN1C(=O)CSC1=O,19,-9,0.8,-5,8
COc1ccc(CN(C(=O)/C=C/C(=O)c2ccc(OC)cc2O)C(C(=O)NC2CCCCC2)c2ccncc2)cc1 (centres undefined),18,8,0.8,78*,25
CCCCOC(=O)C1CCC[C@@H](C)N1 (some centres undefined),6,2,0.9,-1,-22
CCOC(=O)C(C)Oc1ccccc1C1NC(=O)NC(C)=C1C(=O)Nc1ccc(C)c(C)c1 (centres undefined),2,-10,1,76*,-1
Cc1ccc(C)c(OCC(O)CN2C(C)CCCC2C)c1 (centres undefined),10,-1,0.9,44,-3
O=C(NC1CC2CCCC(C1)N2Cc1ccccc1)C1CCCCC1 (centres undefined),9,12,0.9,84*,-16
Cc1ccc(Cn2c(=O)n(Cc3ccco3)c(=O)c3ccccc32)cc1,8,8,0.9,-4,14
Cc1ccc2nc(NC(=O)CSc3nnc(C)c(=O)n3N)sc2c1,-6,6,1.1,54*,-3
COc1ccc(-c2nnn(CC(=O)N(CC(=O)NCCC(C)C)c3ccccc3)n2)cc1OC,18,-2,0.8,73*,26
O=C(/C=C/c1cccc(Cl)c1)NCc1ccncc1,4,6,1,-4,9
Cc1ccc(C(=O)/C=C/c2ccccc2)o1,10,-2,0.9,83*,19
O=C1CCc2ccc(OCCCCN3CCN(c4cccc(Cl)c4Cl)CC3)cc2N1,16,11,0.8,nt,84*
CC1=C(C(=O)Nc2ccccc2C)C(c2ccc(C)o2)n2c(s/c(=C/c3ccccc3)c2=O)=N1 (centres undefined),14,-2,0.9,75*,-3
O=C1Nc2ccc(F)cc2C12SCCS2,23,4,0.8,3,10
O=C(O)C1Nc2c(O)cc(Cl)c([N+](=O)[O-])c2C2C=CCC12 (centres undefined),71*,12,0.3,-10,13
CN(C)S(=O)(=O)c1cc(NC(=O)COC(=O)c2ccc3c(c2)OCO3)ccc1Cl,9,-9,0.9,-7,-15
O=C(O)c1ccc(NS(=O)(=O)c2cc(C(=O)O)ccc2Br)cc1,15,-10,0.8,99*,-2
C/C(N)=C(/C#N)C(=O)COC(=O)c1cc(S(=O)(=O)N2CCCCC2)ccc1C,19,-15,0.8,71*,95*
CCN(CC)C(=O)C1CC(=O)N(c2ccc(F)c(Cl)c2)C1 (centres undefined),9,5,0.9,-7,59*
O=C(NCc1cccnc1)c1ccc(COc2cccc3ccccc23)o1,28,11,0.7,6,12
Cn1cc(Cl)c(C(=O)N/N=C/c2ccc(OS(=O)(=O)c3ccccc3)cc2)n1,30,1,0.7,3,-6
CCOc1ccccc1NC(=O)CCN(c1ccc(C)cc1)S(=O)(=O)c1ccccc1,22,-6,0.8,81*,8
O=C(N/N=C/c1ccc(OC(F)F)cc1OC(F)F)NC1CCCCC1,30,3,0.7,40,45
Cc1ccc(C)c(S(=O)(=O)NCc2ccc(C(=O)NCc3ccccn3)cc2)c1,16,6,0.8,-1,-5
CC(=O)c1cnc2c(-c3cccc(Br)c3)cnn2c1C,8,-9,0.9,88*,-27
SMILES,Diaph inh CS,G6PDH CS,Diaphorase act,L major viab,WT yeast gro inh
CN(C)S(=O)(=O)c1ccc(N2CCCC2)c(C(=O)NCC2CCCCC2)c1,10,-2,0.9,7,2
CCOc1ccccc1N1CCN(C(=O)Nc2ccc(Cl)c(Cl)c2)CC1,-5,6,1,5,68*
OC(COc1ccc2ccccc2c1Cl)CN1CCOCC1 (centres undefined),21,0,0.8,92*,-18
CCN(CC)CCN(C)Cc1ccc(Br)cc1,-4,-3,1,89*,2
O=C(Nc1ccccc1)Nc1ccc(S(=O)(=O)N2CCCCC2)cc1,16,10,0.8,82*,26
COc1ccc(C(CC(=O)Nc2cc([N+](=O)[O-])ccc2OC)c2ccccc2)cc1 (centres undefined),15,-28,0.8,11,36
Cc1cc(C)nc(NS(=O)(=O)c2ccc(NC(=O)CSc3nc(-c4ccccc4)c(C#N)c(=O)[nH]3)cc2)n1,11,9,0.9,-6,6
O=[N+]([O-])c1cc(S(=O)(=O)C(F)(F)F)ccc1N1CCN(c2ccccc2)CC1,13,5,0.9,68*,-5
Cc1ccc(C(=O)NC(=S)Nc2ccc(CN3CCCCC3)cc2)c(C)c1,7,6,0.9,73*,-4
CCS(=O)(=O)CCSc1nc2ccccc2s1,12,-4,0.9,-3,-28
O=C(CN1CCN(C/C=C/c2ccccc2)CC1)NCc1ccccc1,1,7,1,63*,10
CN1CCN(C(=O)C2CC(c3c(F)cccc3Cl)=NO2)CC1 (centres undefined),11,-8,0.9,1,-19
Cc1cc(C(=O)N/N=C/c2sc(N3CCOCC3)nc2-c2ccccc2)c(C)o1,12,3,0.9,52*,-12
O=C(Nc1c(Cl)cccc1Cl)c1cc(=O)n(Cc2ccccc2)c(=O)[nH]1,8,-1,0.9,-6,0
S=C(Nc1ccc2nsnc2c1)N1CCCCC1,66*,50,0.3,15,9
O=C(CNC(=S)N(Cc1ccccc1)Cc1cccnc1)NC1CCCC1,10,8,0.9,1,7
COc1ccc(-c2csc(NC(=O)c3ccoc3C)n2)cc1,22,-6,0.8,0,21
O=C(Cc1cccc(C(F)(F)F)c1)NCC(c1ccco1)N1CCCCC1 (centres undefined),-6,12,1.1,2,-16
CC(C)SCCCOc1ccc(C(C)(C)C)cc1,9,-4,0.9,-6,3
O=C(N/N=C/c1ccc(O)cc1O)c1ccc(CN2C(=O)c3cccc4cccc2c34)cc1,13,-8,0.9,100*,2
O=C(CN1CCOCC1)Nc1nc2ccc(Br)cc2s1,20,-1,0.8,5,22
CCn1c(CNC(=O)COc2ccc(C(C)C)cc2)nnc1SCC(=O)Nc1ccccc1C(C)C,14,-6,0.9,76*,18
O=C(c1cc2ccccc2c(=O)o1)N1CCCCCC1,9,2,0.9,-3,-15
O=C(Nc1nc2ccccc2n1CCOc1ccccc1)c1ccco1,-14,4,1.1,62*,56
O=C(CSCc1c(Cl)cccc1Cl)N1CCOCC1,12,16,0.9,-3,15
COc1cc(CN2CCC(C(=O)N3CCN(c4ccccc4F)CC3)CC2)cc(OC)c1OC,17,4,0.8,83*,-6
